According to ChEMBL document CHEMBL1811839, “Lindenane disesquiterpenoids with anti-HIV-1 activity from Chloranthus japonicus” (J Nat Prod, 2011):

Columns and labels:
[1] = test system: Human immunodeficiency virus 1; assay: (§1) Antiviral activity against Human immunodeficiency virus 1 NL 4.3 harboring reverse transcriptase Y181C mutant pseudotyped with VSV-G envelope co-transfected with luciferase gene infected in 293T cells assessed as inhibition of HIV1 replication administered 15 mins prior to infection measured after 48 hrs post infection by luciferase assay; assay type: functional, organism-based; settings: Human immunodeficiency virus 1, NL 4.3, HEK-293T
Procedure, shortened: (§2)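 VSV-G plasmid co-transfected with env-deficient pNL4-3.luc.R-E vector (wild-type, RT-K103N or RT-Y181C) into 293T cells by modified Ca3(PO4)2 method; medium changed 16 h post-transfection; virion supernatant harvested 48 h, 0.45 μm filtered, p24 ELISA-quantified and diluted to 0.2 ng p24/mL. Target 293T cells plated 6 × 10^4/well a day before; compounds in DMSO added 15 min before infection; luciferase in lysates read 48 h post-infection; EFV positive control.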

[2] = test system: Human immunodeficiency virus 1; assay: as §1, with “K103N” for “Y181C”; assay type: functional, organism-based; settings: Human immunodeficiency virus 1, NL 4.3, HEK-293T; procedure, shortened: as §2
[3] = Cytotoxicity against human C8166 cells by MTT assay; assay type: cell-based
Procedure, shortened: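 MTT assay on C8166 cells yielding CC50.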

[4] = test system: Human immunodeficiency virus 1; assay: Antiviral activity against wild type Human immunodeficiency virus 1 NL 4.3 pseudotyped with VSV-G envelope co-transfected with luciferase gene infected in human 293T cells assessed as inhibition of HIV1 replication administered 15 mins prior to infection measured after 48 hrs post infection by luciferase assay; assay type: functional, organism-based; settings: Human immunodeficiency virus 1, NL 4.3, HEK-293T; procedure, shortened: as §2
[5] = Therapeutic index, ratio of CC50 for against human C8166 cells to EC50 for HIV-1; assay type: cell-based; settings: read-out: Ratio CC50/EC50
[6] = test system: Human immunodeficiency virus 1; assay: Antiviral activity against Human immunodeficiency virus 1 assessed as inhibition of virus-induced cytopathic effects by cell based assay; assay type: functional, organism-based
Procedure, shortened: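 HIV-1 cytopathic-effect inhibition assay yielding EC50; AZT positive control.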

SMILES | EC50 [1] [nM] | EC50 [2] [nM] | CC50 [3] [nM] | EC50 [4] [nM] | selectivity ratio [5] | EC50 [6] [nM]
O=C1Nc2ccc(Cl)cc2[C@@](C#CC2CC2)(C(F)(F)F)O1 [EFAVIRENZ] | 2 | 24 |  |  |  | 
COC(=O)/C(C)=C1\C(=O)[C@H](O)[C@]2(C)C3=C(C[C@@H]4[C@]5(OC(=O)C6=C5C[C@H]5[C@](O)(COC(=O)/C(C)=C/COC(=O)CCC(=O)OC6)[C@H]6C[C@H]6[C@]45C)[C@H]31)[C@H]1C[C@H]12 [SHIZUKAOL B] | 500 | 470 | 20 | 220 | 14.4 | 1.4
C/C=C(\C)C(=O)OCC1=C2C[C@H]3[C@H](O)[C@H]4C[C@H]4[C@]3(C)[C@@H]3C[C@@]4(O)C5=C(/C(=C(/C)C(=O)OC)C(=O)[C@H](O)[C@@]5(C)[C@@H]5C[C@@H]54)[C@]23OC1=O [SHIZUKAOL C] | 1000 | 1360 | 89 | 980 | 5.56 | 16
COC(=O)/C(C)=C1\C(=O)[C@H](O)[C@]2(C)C3=C(C[C@@H]4[C@]5(OC(=O)C6=C5C[C@H]5[C@](O)(COC(=O)/C=C(\C)COC(=O)CCC(=O)OC6)[C@H]6C[C@H]6[C@]45C)[C@H]31)[C@H]1C[C@H]12 [SHIZUKAOL F] | 4050 | 3390 | 47 | 110 | 10.9 | 4.3
COC(=O)/C(C)=C1\C(=O)[C@H](O)[C@]2(C)C3=C(C[C@@H]4[C@]5(OC(=O)C6=C5C[C@H]5[C@](O)(COC(=O)/C=C(\C)COC(=O)[C@@H](O)CC(=O)OC6)[C@H]6C[C@H]6[C@]45C)[C@H]31)[C@H]1C[C@H]12 [SHIZUKAOL H] | 860 | 2350 | 22 | 830 | 6.67 | 3.3
Cc1cn([C@H]2C[C@H](N=[N+]=[N-])[C@@H](CO)O2)c(=O)[nH]c1=O [ZIDOVUDINE] |  |  |  |  | 1.02e+06 | 
